In BindingDB's records for doi:10.1021/acs.jmedchem.5b01762 (University of Illinois At Chicago, 2016):

Assays:
[1] = target: T1, DNA repair protein RAD51 homolog 1 (Homo sapiens, UniProt Q06609); test: Inhibition of human N-terminal 6-histidine/Avi-tagged recombinant RAD51 expressed in Escherichia coli BL21(DE3) assessed as D-loop formation using 5'-32P-labeled 90-mer ssDNA as substrate preincubated for 10 mins followed by substrate addition with subsequent incubation with substrate for 5 mins measured after 20 mins in presence of supercoiled pRS306 dsDNA by agarose gel electrophoresis
T1 sequence (Q06609 whole entry): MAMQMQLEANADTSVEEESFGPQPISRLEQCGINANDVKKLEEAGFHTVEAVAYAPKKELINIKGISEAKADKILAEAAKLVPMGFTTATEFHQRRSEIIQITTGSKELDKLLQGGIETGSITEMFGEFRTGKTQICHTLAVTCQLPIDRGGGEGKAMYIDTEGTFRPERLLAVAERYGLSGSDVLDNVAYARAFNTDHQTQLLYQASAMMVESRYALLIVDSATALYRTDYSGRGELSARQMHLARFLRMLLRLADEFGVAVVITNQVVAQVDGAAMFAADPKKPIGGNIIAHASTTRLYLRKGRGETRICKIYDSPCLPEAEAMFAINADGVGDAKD

[2] = target: T1, DNA repair protein RAD51 homolog 1; test: Inhibition of Escherichia coli BL21(DE3) expressing human N-terminal 6-histidine/Avi-tagged RAD51 binding to 5'-Alexa488-oligo-dT45 ssDNA preincubated for 40 mins followed by substrate addition measured after 40 mins by fluorescence polarization based microplate method
Procedure, shortened: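 Human RAD51 preincubated with compound in DMSO at 37 °C for 40 min, then 5'-Alexa488-oligo-dT45 added and incubated another 40 min at 37 °C. Buffer: 20 mM HEPES pH 7.5, 2 mM ATP, 10 mM MgCl2, 0.1 mM TCEP. IC50 from least-squares dose–response fits with standard error.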

SMILES: COc1ccc2c(c1)NC(c1ccc(N(C)C)cc1)c1cccn1-2 (configuration not stated)
- IC50 [1]: > 100 µM
- IC50 [2]: > 100 µM
